T cruzi growth-1 = blocks T. cruzi growth in NIH3T3 culture; AID 624255; hit rate 5.9% among 77,000; inhibition, % at 8.34 µM; T. cruzi beta-gal in NIH3T3, GalScreen luminescence, 90 h;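 active = mean inhibition above about 93%, with at least 55% of replicates each passing it, limit read from the data, passing the limit was not always enough; inconclusive = only one of those two conditions holds; inactive = neither condition holds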
IDH1 mut inh = inhibitors of human IDH1 R132H; O75874; IDH1 R132H reductase, diaphorase/resazurin fluorescence, 60 min; inhibition, % at 10 µM; hit rate 0.18% among 70,000; AID 624101; in the data active = inhibition above about 34%; inconclusive = no clear call, values can overlap the other calls; inactive = below about 11%;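 also: 0% = DMSO and 100% = no enzyme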
GASC1 inh = KDM4C (human) demethylase inhibition; hit rate 0.15% among 96,000; AID 720574; inhibition, % at 12.5 µM; GST-KDM4C 2-372, H3K9me3 peptide, LANCE TR-FRET; Q9H3R0;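 active = mean replicate inhibition above about 25%, with at least 55% of replicates also reaching it, limit read from the data, passing the limit was not always enough; inconclusive = only one of those two conditions met; inactive = neither condition met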
Target sequence (Q9H3R0 2-372 limits assumed): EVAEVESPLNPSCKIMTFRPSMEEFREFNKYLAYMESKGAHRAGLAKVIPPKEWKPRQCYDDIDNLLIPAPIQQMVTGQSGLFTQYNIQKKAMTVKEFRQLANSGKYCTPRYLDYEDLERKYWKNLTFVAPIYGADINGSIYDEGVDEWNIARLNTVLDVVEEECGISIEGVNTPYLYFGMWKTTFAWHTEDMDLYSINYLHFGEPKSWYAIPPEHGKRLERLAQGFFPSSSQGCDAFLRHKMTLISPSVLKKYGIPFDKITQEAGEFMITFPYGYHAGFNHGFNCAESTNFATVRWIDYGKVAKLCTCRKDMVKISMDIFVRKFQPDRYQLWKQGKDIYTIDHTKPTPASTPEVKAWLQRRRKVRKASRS
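System – N-terminal GST-fused human GASC-1 (KDM4C) fragment, residues 2-372 · Input – enzyme final amount 10 nM · Technique – LANCE TR-FRET, Eu antibody, ULight-streptavidin, EDTA, ex 340 nm, em 618/671 nm · Medium – HEPES buffer, pH 7.5, plus ascorbate · Incubation – enzyme reaction 30 min, then detection 60 min, both room temperature · Reagent – H3K9me3 peptide with Fe(II)/2OG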
T cruzi growth-2 = blocks T. cruzi growth in NIH3T3 host cells. shares compounds with T cruzi growth-1. T. cruzi beta-gal in NIH3T3, GalScreen luminescence, 90 h. inhibition, % at 8.35 µM. hit rate 72% among 5,600. AID 651739;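 active = mean replicate inhibition above about 95% and at least 55% of replicates individually reaching it, limit read from the data; inconclusive = only one of the two criteria is met; inactive = neither criterion is met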
T cruzi growth-3 = blocks T. cruzi growth in NIH3T3 host cells. shares compounds with T cruzi growth-1. T. cruzi beta-gal in NIH3T3, GalScreen luminescence, 90 h. inhibition, % at 2.09 µM. hit rate 21% among 5,600. AID 651740;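 active = mean inhibition above about 95%, with at least 55% of replicates also reaching it, limit read from the data; inconclusive = meets just one of the two conditions; inactive = meets neither condition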;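 also: plate controls were neutral control median for no effect and positive control median for full effect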
3T3 cytotox = kills mouse NIH/3T3 fibroblasts | shares compounds with T cruzi growth-1 | NIH/3T3 viability, CellTiter-Glo ATP luminescence, 90 h | cytotoxicity (signal decrease), % at 8.35 µM | hit rate 14% among 5,600;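 active = mean signal decrease across replicates above about 35% based on untreated-well scatter, with enough replicates individually passing, limit read from the data; inconclusive = no rule stated though some were filed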;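 also: 0% = median of neutral control wells and 100% = median of positive control wells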
3T3 cytotox 2 = cytotoxicity in mouse NIH/3T3 fibroblasts; shares compounds with T cruzi growth-1; NIH/3T3 viability, CellTiter-Glo ATP luminescence, 90 h; inhibition, % at 24.9 µM; hit rate 56% among 5,600; AID 651744;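 active = mean loss of cell viability signal at or above a set limit, and enough replicates individually reaching it; inconclusive = meets only the mean limit or only the replicate share; inactive = meets neither condition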;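 also: 0% = median of neutral control wells and 100% = median of positive control wells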
Numbers without * were called inactive; ? = inconclusive; · = not tested or not shown. The sample as a whole holds a higher share of hits than the screen did.

SMILES	T cruzi growth-1	IDH1 mut inh	GASC1 inh	T cruzi growth-2	T cruzi growth-3	3T3 cytotox	3T3 cytotox 2
C[C@H](NC(=O)[C@@H]1[C@@H](CO)[C@@H]2Cn3c(cccc3=O)[C@H]1N2Cc1ccncc1)c1ccccc1	17.4	·	0.6	·	·	·	·
COc1ccc(C#Cc2ccc([C@H]3[C@@H](CO)N4CCCCN(S(=O)(=O)c5ccccc5)C[C@H]34)cc2)cc1	101.4*	·	-1.3	97.9*	76.4	25.1	104.5*
C[C@H]1CCCCO[C@H](CN(C)S(=O)(=O)c2ccc(Cl)cc2)[C@@H](C)CN([C@@H](C)CO)C(=O)c2cc(NC(=O)CCC(F)(F)F)ccc2O1	105.5*	4.1	-1.8	102.8*	70.4	-0.1	18.6
Nc1ncnc(NCCCN2CCOCC2)c1[N+](=O)[O-]	·	0.5	·	·	·	·	·
C[C@H]1CN([C@@H](C)CO)C(=O)CCCn2cc(nn2)CO[C@H]1CN(C)C(=O)c1ccc(N2CCN(C)CC2)cc1	?	0.8	1.4	41.5	-20.0	-24.8	-37.6
C[C@@H]1CN([C@@H](C)CO)S(=O)(=O)c2ccc(C#CC3CC3)cc2O[C@H]1CN(C)Cc1ccccc1	119.8*	0.7	0.8	95.0*	76.4	49.6*	106.3*
C[C@@H]1CN([C@H](C)CO)C(=O)c2cc(NC(=O)c3ccncc3)ccc2O[C@@H](C)CCCCO[C@H]1CN(C)C(=O)Nc1ccc(C(F)(F)F)cc1	48.6	0.9	-0.4	·	·	·	·
COCC#Cc1ccc2c(c1)O[C@@H](CN(C)CC1CCCCC1)[C@H](C)CN([C@@H](C)CO)S2(=O)=O	?	0.1	2.5	102.7*	90.3	?	105.0*
COc1ccccc1-c1cnc2c(c1)C(=O)N([C@H](C)CO)C[C@@H](C)[C@H](CN(C)Cc1cccc(F)c1)O2	-11.7	-0.4	0.7	·	·	·	·
CCC[C@@H](O)[C@H](O)[C@@H]1CC(OC)=CC(=O)O1	·	0.5	·	·	·	·	·
CN(C)CC#Cc1ccc([C@@H]2[C@H](CO)N3CCCCN(C(=O)CN(C)C)C[C@@H]23)cc1	46.2	·	4.9	·	·	·	·
COc1ccccc1C#Cc1ccc([C@H]2[C@H]3CN(C(=O)C4CC4)CCCCN3[C@H]2CO)cc1	101.3*	·	·	100.3*	57.0	30.3	48.3*
COc1cccc(C#Cc2ccc3c(c2)[C@@H]2[C@@H](CCN2C(=O)c2ccccc2F)[C@H](CO)N3)c1	·	·	-1.2	·	·	·	·
COc1ccc(NC(=O)Nc2ccc3c(c2)C(=O)N([C@H](C)CO)C[C@@H](C)[C@@H](CN(C)C(=O)Nc2ccc(OC)cc2)OCCCC[C@@H](C)O3)cc1	·	1.6	-0.2	·	·	·	·
C[C@@H]1CCCCO[C@H](CN(C)Cc2ccc(C(F)(F)F)cc2)[C@H](C)CN([C@@H](C)CO)C(=O)c2cc(NC(=O)C3CCCCC3)ccc2O1	117.1*	-1.4	-2.9	102.2*	110.2*	57.1*	73.3*
COc1ccc(S(=O)(=O)N2CCCCN3[C@@H](CO)[C@H](c4ccc(C#CC(C)C)cc4)[C@@H]3C2)cc1	103.6*	·	1.6	97.5*	84.8	46.3*	104.4*
O=C(Cc1ccccc1)N1CC[C@H]2[C@H](CO)Nc3ccc(C#Cc4cccc(F)c4)cc3[C@H]21	·	·	-1.0	·	·	·	·
COc1cccc(C#Cc2ccc([C@H]3[C@@H](C#N)N[C@@H]3CO)cc2)c1	98.4*	·	-0.9	99.7*	100.8*	19.5	54.3*
COC(=O)c1ccc(NC(=O)CN2C(=O)C3C4CC(c5ccccc5)C(C4)C3C2=O)cc1 (configuration not stated)	·	0.3	·	·	·	·	·
COc1ccc(-c2ccc([C@@H]3[C@@H](C#N)N(C(=O)NC4CCCCC4)[C@H]3CO)cc2)cc1	93.2	·	-1.2	·	·	·	·
CCOC(=O)c1ccc(NC(=O)C2C3CCC(C3=C(C)C)C2C(=O)O)cc1 (configuration not stated)	·	-0.7	·	·	·	·	·
N#C[C@@H]1[C@H](c2ccc(C#CC3CCCC3)cc2)[C@@H](CO)N1S(=O)(=O)c1ccccc1	97.5*	·	-0.6	96.3*	106.9*	13.4	107.7*

Bioassay records from PubChem.
